{"source": "paper PMC4703045", "about": "(Chemistry & biology, 2015)", "key": {"[1]": {"biological_target": "T1, PKG Iα (Bos taurus, UniProt P00516)", "T1 sequence (P00516 1-671)": "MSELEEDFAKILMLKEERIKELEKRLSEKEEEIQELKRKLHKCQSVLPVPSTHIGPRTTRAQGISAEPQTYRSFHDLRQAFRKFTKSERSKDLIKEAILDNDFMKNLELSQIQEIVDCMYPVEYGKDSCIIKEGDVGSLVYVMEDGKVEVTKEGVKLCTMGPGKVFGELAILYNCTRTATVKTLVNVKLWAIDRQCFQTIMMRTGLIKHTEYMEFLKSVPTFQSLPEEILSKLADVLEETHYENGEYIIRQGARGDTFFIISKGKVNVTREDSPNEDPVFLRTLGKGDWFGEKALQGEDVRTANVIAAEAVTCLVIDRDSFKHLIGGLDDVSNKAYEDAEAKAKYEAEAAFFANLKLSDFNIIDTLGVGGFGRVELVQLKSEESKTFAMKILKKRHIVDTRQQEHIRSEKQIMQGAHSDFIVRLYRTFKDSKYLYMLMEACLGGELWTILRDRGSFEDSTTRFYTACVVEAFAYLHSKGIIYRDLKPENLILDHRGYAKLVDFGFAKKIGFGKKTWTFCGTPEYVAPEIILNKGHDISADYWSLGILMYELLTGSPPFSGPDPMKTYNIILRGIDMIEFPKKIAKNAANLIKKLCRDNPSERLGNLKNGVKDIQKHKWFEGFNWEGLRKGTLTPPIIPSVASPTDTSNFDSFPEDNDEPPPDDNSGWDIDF", "test": "PKG Iα kinase activation, γ32P-ATP incorporation assay with W15 substrate", "assay_type": "biochemical", "details": "for activation of PKG Iα (in words): absence of cGMP, 15 min pre-incubation at 30°C"}, "[2]": {"system": "KCa1.1 channel", "test": "KCa1.1 channel open probability", "assay_type": "biochemical, rat", "details": "500 nM Ca2+", "in_short": "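Inside-out patches excised from enzymatically dispersed cerebral artery smooth muscle cells. Bath (cytosolic face), mM: 140 KCl, 2 MgCl2, 0.1 Mg-ATP, 10 HEPES pH 7.3, 3 EGTA, CaCl2 to 500 nM. Pipette, mM: 120 NaCl, 20 KCl, 2 MgCl2, 1 CaCl2, 10 HEPES pH 7.4. […] NPo normalised to control patches; mean ± SEM.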"}, "[3]": {"test": "Secondary structure by circular dichroism spectroscopy", "assay_type": "physicochemical", "details": "10 µM peptide in 10 mM PBS pH=7.4, 22°C, 260 to 190 nm", "in_short": "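CD spectra at 22°C in a 2 mm cuvette, with 10 µM peptide in 10 mM PBS pH 7.4. Scanned 260–190 nm at 0.5 nm intervals with 2 s integration and 100 nm/min. Ten accumulations were averaged per peptide, and output was given as mean residue ellipticity (mdeg × cm2/dmol × residue).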"}, "[4]": {"system": "posterior cerebral arteries with intact endothelium", "assay_type": "cell-based, rat", "details": "control PCAs with intact endothelium, without S1.5"}, "[5]": {"system": "endothelium-denuded posterior cerebral arteries", "assay_type": "cell-based, rat", "details": "paxilline 1 µM; endothelium-denuded control PCAs without S1.5"}, "[6]": {"system": "PKG Iβ", "test": "PKG Iβ kinase activation assay", "assay_type": "biochemical", "details": "Ni-IMAC-purified PKG Iβ, over basal activity (Figure S1B)"}, "[7]": {"biological_target": "cGMP-dependent protein kinase Iα (UniProt P00516)"}, "[8]": {"biological_target": "cGMP-dependent protein kinase Iα (UniProt P00516)", "remark": "listed apart in the source"}}, "data": [{"molecule": "Ac-AEAKAKYEAEAAFFANLKLSD-NH2 [S1.11]", "values": [{"measurement": "activation of PKG Iα (in words)", "setting": "[1]", "value": "complete loss of activity"}]}, {"molecule": "Ac-DVSNKAYEDAEAKAKYEAEAAFFANLKLSD-NH2 [S1.1]", "values": [{"measurement": "EC50", "setting": "[1]", "value": "35 ± 4", "unit": "µM"}, {"measurement": "activation of PKG Iα (in words)", "setting": "[1]", "value": "robust and cooperative activation"}, {"measurement": "effect on KM for the substrate peptide W15", "setting": "[1]; control experiment (Figure S4)", "value": "did not affect the KM"}, {"measurement": "increase of KCa1.1 channel activity (NPo) versus control", "setting": "[2]; 100 µM peptide pre-incubated with PKG Iα, +10mV, p<0.05", "value": 6, "unit": "fold"}]}, {"molecule": "Ac-DVSNKAYEDAEAKAKYEAEAAAAANLKLSD-NH2 [S1.6]", "values": [{"measurement": "activation of PKG Iα (in words)", "setting": "[1]", "value": "equivalent to removal of the entire knob"}, {"measurement": "helicity (secondary structure by CD)", "setting": "[3]", "value": "increased degree of helicity"}]}, {"molecule": "CC(C)(O)[C@H]1O[C@H]2CC[C@@]3(C)[C@@](O)(CC[C@H]4Cc5c([nH]c6ccccc56)[C@@]43C)C2=CC1=O", "note": "[paxilline]", "values": [{"measurement": "paxilline-induced constriction in control arteries", "setting": "[4]", "value": 4, "unit": "%"}, {"measurement": "additional constriction on paxilline in control arteries", "setting": "[5]", "value": 5, "unit": "%"}]}, {"molecule": "Nc1nc2c(ncn2[C@@H]2O[C@@H]3COP(=O)(O)O[C@H]3[C@H]2O)c(=O)[nH]1", "note": "[cGMP, cyclic guanosine-3’,5’-monophosphate]", "values": [{"measurement": "increase in activity under saturating quantities of cGMP", "setting": "[6]", "value": 15, "unit": "fold"}, {"measurement": "change in KCa1.1 open probability (NPo)", "setting": "[2]; 50 nM cGMP with recombinant PKG Iα in bath solution", "value": "no significant change"}, {"measurement": "increase of KCa1.1 NPo above the control", "setting": "[2]; 5 µM cGMP (saturating) with PKG Iα, p<0.002", "value": "eight"}]}, {"molecule": "Ac-EDAEAKAKYEAEAAFFANLKLSD-NH2 [S1.9]", "values": [{"measurement": "EC50", "setting": "[1]", "value": "43 ± 5", "unit": "µM"}]}, {"molecule": "Ac-DVSNKAYEDAEAKAKYEAEAA-NH2 [S1.3]", "values": [{"measurement": "activation of PKG Iα (in words)", "setting": "[1]", "value": "completely abolished kinase activity"}, {"measurement": "helicity (secondary structure by CD)", "setting": "[3]", "value": "helicity was compromised but not completely lost"}]}, {"molecule": "Ac-ALKSENYADKVEFKDAKYEASALANEFADA-NH2 [S1.7]", "values": [{"measurement": "activation of PKG Iα (in words)", "setting": "[1]", "value": "did not activate the kinase"}, {"measurement": "helicity (secondary structure by CD)", "setting": "[3]", "value": "found to not be helical"}]}, {"molecule": "Ac-DAEAKAKYEAEAAFFANLKLSD-NH2 [S1.10]", "values": [{"measurement": "EC50", "setting": "[1]", "value": "45 ± 4", "unit": "µM"}]}, {"molecule": "Ac-NKAYEDAEAKAKYEAEAAFFANLKLSD-NH2 [S1.4]", "values": [{"measurement": "EC50", "setting": "[1]", "value": "12 ± 1", "unit": "µM"}]}, {"molecule": "Ac-DVSNKAYEDAEAKAKYEAEAAFFANLK-NH2 [S1.2]", "values": [{"measurement": "EC50", "setting": "[1]", "value": "35 ± 4", "unit": "µM"}]}, {"molecule": "Ac-NKAYEDAEAKAKYEAEAAFFANLKLSD-NH2", "note": "[S1.4]", "values": [{"measurement": "maximal velocity of PKG Iα kinase activity with the peptide", "setting": "[7]", "value": 80, "unit": "%"}]}, {"molecule": "Ac-DVSNKAYEDAEAKAKYEAEAAFFANLK-NH2", "note": "[S1.2]", "values": [{"measurement": "maximal efficacy of activation of PKG Iα kinase activity", "setting": "[8]", "value": "60 % of maximum"}]}]}
